The list is not random: actives were taken first. Their share in the collection is about 2.5%.
bovine MsrA act: activates bovine MsrA enzyme. purified bovine MsrA, absorbance read-out. activation, % at 10.6 µM. hit rate 0.3% among 360,000. AID 602163; in the data active = activation above about 7.5%
NadD block: blocks S. aureus nicotinate mononucleotide adenylyltransferase; purified NadD enzyme, colorimetric absorbance read-out; inhibition, % at 20 µM; hit rate 0.78% among 360,000; AID 602399; in the data active = inhibition above about 26%
GalR3 antagonist: blocks the human galanin receptor 3; inhibition, % at 3 µM; HEK293 GalR3-CNG cAMP membrane potential fluorescence; galR3 body fused to GalR1 C-terminus; hit rate 0.44% among 360,000; AID 651719;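 active = inhibition above the screen-wide average plus 3 SD, cut at about 13% in these data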;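 note: forskolin and galanin both at EC90 stimulate the cells; cAMP rise reported by CNG channel membrane potential dye signal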
NR2E3 ag-1: activates human photoreceptor nuclear receptor NR2E3 | Q9Y5X4 | GST-NR2E3/biotin-RetCOR TR-FRET, 1536-well | inhibition of corepressor binding, % at 4.78 µM | hit rate 0.12% among 320,000;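 active = percent inhibition above the cutoff of mean plus 3 SD of all tested compounds, set per screening campaign, cut at about 20% in these data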
Target sequence (Q9Y5X4 whole entry, looked up): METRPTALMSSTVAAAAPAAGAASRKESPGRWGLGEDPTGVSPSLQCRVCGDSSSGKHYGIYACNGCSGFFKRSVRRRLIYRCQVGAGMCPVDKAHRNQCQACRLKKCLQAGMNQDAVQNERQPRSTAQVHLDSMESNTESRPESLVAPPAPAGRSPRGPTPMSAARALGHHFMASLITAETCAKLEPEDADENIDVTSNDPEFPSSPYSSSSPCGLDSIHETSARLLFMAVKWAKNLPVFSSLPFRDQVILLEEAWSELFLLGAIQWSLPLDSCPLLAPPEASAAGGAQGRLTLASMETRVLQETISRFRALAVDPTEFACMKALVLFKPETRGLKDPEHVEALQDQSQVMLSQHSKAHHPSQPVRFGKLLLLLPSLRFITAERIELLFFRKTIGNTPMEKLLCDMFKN
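Material: NR2E3–RetCOR corepressor complex | Quantity: 1.35 nM GST-tagged NR2E3 final | Schedule: 5 h at 4 °C | Replication: Singlicate compound wells | Reagent: RetCOR corepressor, biotinylated, 7 nM | Controls: Biotin wells as high control, 0.6% DMSO wells as low control | Signal: TR-FRET, Eu(K)-anti-GST donor, streptavidin-D2 acceptor, ex 340, em 617/671 nm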
MsrA inhibitor: inhibitors of bovine MsrA; hit rate 0.75% among 360,000; purified bovine MsrA, absorbance read-out; inhibition, % at 15.5 µM; in the data active = inhibition above about 4.5%
NR2E3 ag-2: human photoreceptor-specific nuclear receptor agonism | hit rate 0.35% among 360,000 | CHO-S Gal4-NCOR/VP16-NR2E3 two-hybrid, luciferase | AID 602229 | inhibition of corepressor binding, % at 3.98 µM;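 active = inhibition above the mean of all tested compounds plus 3 SD, cut at about 70% in these data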;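 note: higher means lower luciferase signal from less NR2E3 corepressor binding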
GalR3 antag conf: confirmation of human galanin receptor 3 antagonists; HEK293 GalR3 CNG cAMP biosensor, membrane potential fluorescence; galR3 fused to GalR1 carboxy tail; challenged with forskolin and galanin at EC90; shares compounds with GalR3 antagonist; inhibition, % at 3 µM; hit rate 59% among 1,600;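 active = inhibition above the primary screen's cutoff, the mean inhibition of all screened compounds plus 3 SD, cut at about 13% in these data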
HEK-CNG parental: counter-screen for GalR3 antagonists: nonspecific agonists in parental HEK-CNG cells; shares compounds with GalR3 antagonist; HEK293-CNG parental cells, cAMP membrane potential fluorescence; normalised: DMSO wells 0%, forskolin wells 100%; activation, % at 3 µM; hit rate 10% among 1,600; in the data active = activation above about 1.3%
Hits are given with their value.

For N/C(=N\OC(=O)c1cccc(Cl)c1)c1cccnc1 the results were bovine MsrA act inactive, NadD block inactive, NR2E3 ag-1 inactive, MsrA inhibitor inactive, NR2E3 ag-2 inactive, GalR3 antag conf inactive and HEK-CNG parental inactive.
For COc1cccc(N2CCN(c3ncnc4c3cnn4-c3ccc(C)cc3C)CC2)c1 the results were bovine MsrA act inactive, NadD block inactive, GalR3 antagonist 67, NR2E3 ag-1 inactive, MsrA inhibitor inactive, NR2E3 ag-2 inactive, GalR3 antag conf 97 and HEK-CNG parental inactive.
Screening CC(C)C1C(=O)N(Cc2cn(CC3CCCCC3)nn2)CCS(=O)(=O)N1Cc1ccc(-c2ccc(F)cc2)cc1 (stereo not given) returned bovine MsrA act inactive, NadD block inactive, GalR3 antagonist inactive, MsrA inhibitor inactive and NR2E3 ag-2 inactive.
Screening CCN(CC)CCCn1c2c(c(SCC(=O)Nc3cccc4ccccc34)nc1=O)CCC2 returned bovine MsrA act inactive, NadD block inactive, GalR3 antagonist inactive, NR2E3 ag-1 inactive, MsrA inhibitor inactive and NR2E3 ag-2 inactive.
For Cc1ccccc1NC(=O)CSc1nc(N)c2c3c(sc2n1)CSC(C)(C)C3 the results were bovine MsrA act inactive, NadD block inactive, GalR3 antagonist 21, NR2E3 ag-1 inactive, MsrA inhibitor inactive, NR2E3 ag-2 inactive, GalR3 antag conf 39 and HEK-CNG parental inactive.
Screening CC(=O)Nc1cccc(C(=O)/C=C/c2ccc(Br)cc2)c1 returned bovine MsrA act inactive, NadD block inactive, GalR3 antagonist 15, NR2E3 ag-1 inactive, MsrA inhibitor inactive, NR2E3 ag-2 inactive, GalR3 antag conf 30 and HEK-CNG parental inactive.
CC(=O)NCCc1nc2ccccc2n1Cc1ccc(C)cc1 was read as bovine MsrA act inactive, NadD block inactive, NR2E3 ag-1 inactive, MsrA inhibitor inactive, NR2E3 ag-2 inactive, GalR3 antag conf inactive and HEK-CNG parental inactive.
Screening CCOc1ccc2[nH]c(=O)c(CN(Cc3ccco3)Cc3nnnn3Cc3ccccc3)cc2c1 returned bovine MsrA act inactive, NadD block inactive, GalR3 antagonist inactive, NR2E3 ag-1 inactive, MsrA inhibitor inactive and NR2E3 ag-2 inactive.
Screening O=C(NNC(=S)NC(=O)c1ccccc1[N+](=O)[O-])c1ccccc1O returned bovine MsrA act inactive, NadD block inactive, GalR3 antagonist 31, NR2E3 ag-1 inactive, MsrA inhibitor inactive, NR2E3 ag-2 inactive, GalR3 antag conf inactive and HEK-CNG parental inactive.
Screening COCCn1c(C)cc(C(=O)CSc2ccc(NC(C)=O)cc2)c1C returned bovine MsrA act inactive, NadD block inactive, GalR3 antagonist inactive, NR2E3 ag-1 inactive, MsrA inhibitor inactive and NR2E3 ag-2 inactive.
Screening N#C/C(=C(/O)COc1ccc(Cl)cc1)c1nc2ccccc2s1 returned bovine MsrA act inactive, NadD block inactive, GalR3 antagonist 14, NR2E3 ag-1 inactive, MsrA inhibitor inactive, NR2E3 ag-2 inactive, GalR3 antag conf inactive and HEK-CNG parental 1.3.
Cc1c(C(=O)O)cccc1-n1c(C)cc(/C=N/Nc2ccc([N+](=O)[O-])cn2)c1C was read as bovine MsrA act inactive, NadD block inactive, GalR3 antagonist inactive, NR2E3 ag-1 inactive, MsrA inhibitor inactive and NR2E3 ag-2 inactive.
Screening COCCN(C(=O)CCC(=O)Nc1cc(C)on1)C(C(=O)NC1CCCC1)c1ccccc1F (stereo not given) returned bovine MsrA act inactive, NadD block inactive, GalR3 antagonist inactive, NR2E3 ag-1 inactive, MsrA inhibitor inactive and NR2E3 ag-2 inactive.
Screening COc1ccc(-c2oc3ccc(N4CCOCC4)cc3c2C#CCO)cc1 returned bovine MsrA act inactive, NadD block inactive, GalR3 antagonist 57, NR2E3 ag-1 inactive, MsrA inhibitor inactive, NR2E3 ag-2 inactive, GalR3 antag conf 30 and HEK-CNG parental inactive.
For O=C(O)COc1ccc(/C=N/NC(=O)c2cccc3ccccc23)cc1 the results were bovine MsrA act inactive, NadD block inactive, GalR3 antagonist inactive, NR2E3 ag-1 inactive, MsrA inhibitor inactive and NR2E3 ag-2 inactive.
Screening O=[N+]([O-])c1ccc(NC(=S)N/C(=N/CS(=O)(=O)c2ccccc2)c2ccccc2)cc1 returned bovine MsrA act inactive, NadD block inactive, GalR3 antagonist 13, NR2E3 ag-1 inactive, MsrA inhibitor inactive, NR2E3 ag-2 inactive, GalR3 antag conf inactive and HEK-CNG parental inactive.
Screening CC1(C)CC(=S)Nc2ccccc2S1 returned bovine MsrA act inactive, NadD block inactive, GalR3 antagonist inactive, NR2E3 ag-1 inactive, MsrA inhibitor inactive and NR2E3 ag-2 inactive.
For O=[N+]([O-])c1ccc(N=Nc2c(Cl)cc(O)cc2Cl)cc1 the results were bovine MsrA act inactive, NadD block inactive, GalR3 antagonist 35, NR2E3 ag-1 inactive, MsrA inhibitor inactive, NR2E3 ag-2 inactive, GalR3 antag conf 31 and HEK-CNG parental 3.9.
`C[C@@H]1CN([C@H](C)CO)C(=O)CCCn2nncc2CO[C@H]1CN(C)C(=O)Nc1cccc(Oc2ccccn2)c1` gave bovine MsrA act inactive, NadD block inactive, GalR3 antagonist inactive, MsrA inhibitor inactive and NR2E3 ag-2 inactive.
Screening COC(=O)c1ccc(N2CCN(CC(=O)c3ccc(-c4ccccc4)cc3)CC2)c([N+](=O)[O-])c1 returned bovine MsrA act inactive, NadD block inactive, NR2E3 ag-1 inactive, MsrA inhibitor inactive, NR2E3 ag-2 inactive, GalR3 antag conf inactive and HEK-CNG parental inactive.
O=C(NC1CCN(Cc2ccccc2)CC1)c1cccc(S(=O)(=O)Nc2ccc(F)cc2)c1 was read as bovine MsrA act inactive, NadD block inactive, GalR3 antagonist 17, NR2E3 ag-1 inactive, MsrA inhibitor inactive, NR2E3 ag-2 inactive, GalR3 antag conf 54 and HEK-CNG parental inactive.
`CCN1CCN(Cc2ccc(NC(=O)c3cc(NC(=O)c4cc(-c5ccc(OC)cc5)n[nH]4)cc(OC)c3)cc2C(F)(F)F)CC1` gave bovine MsrA act inactive, NadD block inactive, GalR3 antagonist inactive, NR2E3 ag-1 inactive, MsrA inhibitor inactive and NR2E3 ag-2 inactive.
`NS(=O)(=O)c1ccc(NC(=S)N2CCN(c3ccc(Cl)c(Cl)c3)CC2)cc1` gave bovine MsrA act inactive, NadD block inactive, GalR3 antagonist 21, NR2E3 ag-1 inactive, MsrA inhibitor inactive, NR2E3 ag-2 inactive, GalR3 antag conf 37 and HEK-CNG parental inactive.
Screening CC(=O)N1CCC2(CC1)C(C#N)=C(N)Oc1n[nH]c(C(F)(F)F)c12 returned bovine MsrA act inactive, NadD block inactive, NR2E3 ag-1 inactive, MsrA inhibitor inactive, NR2E3 ag-2 inactive, GalR3 antag conf inactive and HEK-CNG parental inactive.
`COC(=O)[C@]12CCCCC=C1N(Cc1cccc3ccccc13)C(=O)[C@H](CC(=O)NCc1ccc(OC)c(OC)c1)C2` gave bovine MsrA act inactive, NadD block inactive, GalR3 antagonist 14, MsrA inhibitor inactive, NR2E3 ag-2 inactive, GalR3 antag conf 76 and HEK-CNG parental inactive.

Screens from PubChem.
